# PubChem BioAssay
# The other results are listed elsewhere or left out. Calls of active or inactive are those of the source. Unless noted, no stated cut-off is given here; in the data, active means inhibition above about 40%; inactive means the rest.
# Legend:
# [1] = inhibition of PEG-3 promoter luciferase signal – cell-based, HeLa, luciferase reporter, single concentration, confirmation (AID 602417;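 active means at 20 µM dose, 40% or more inhibition averaged across four replicates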); details: HeLa PEG-Prom luciferase reporter, luminescence, overnight; at 20 µM; stronger effect = higher value
# PEG-3 [2] = target: PEG-3 (UniProt Q6IN02); assay: inhibition of PEG-3 promoter-driven reporter – cell-based, HeLa, luciferase, CREF/GAPDH counter-screen panel, dose response (AID 624167); details: CREF/GAPDH counter-screens; HeLa PEG-Prom luciferase reporter, overnight, run 1, dose range 1, at 100 µM (top of the series) unless noted
# PEG-3 [3] = target: PEG-3 (UniProt Q6IN02); assay: as above; details: CREF/GAPDH counter-screens; HeLa PEG-Prom luciferase reporter, overnight, run 2, dose range 1, at 100 µM (top of the series) unless noted
# [4] = NF-kB reporter suppression in CF airway cells – cell-based, GFP fluorescence, single concentration, confirmation (AID 602472); details: KKLEB CF airway cells, PAF-induced NF-kB-GFP fluorescence, overnight; at 5 µM; stronger effect = higher value;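 further: stimulus PAF is a Pseudomonas aeruginosa filtrate and not platelet activating factor; plate controls were DMSO wells with stimulus for no effect and unstimulated DMSO wells for full effect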
# In short: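 Material – KKLEB NFkB-GFP reporter cells · Buffer or medium – medium with 2% FBS for cells, serum-free medium for stimulus · Incubation – 2 h pretreatment, overnight stimulation · Signal – reporter fluorescence (GFP) · Also added – Pseudomonas aeruginosa filtrate (PAF) as NFkB-activating stimulus · Doses – 5 µM single dose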
# [5] = HIF-2a driven luciferase blockers, single dose – luminescence, 786-0 RCC cells, confirmation (AID 651580;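 active means mean inhibition across four replicates of at least 40 percent at the single tested concentration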); details: HIF-2a luciferase reporter luminescence, overnight, at 18.8 µM, stronger effect = higher value
# [6] = HIF-1a luciferase reporter signal reduction – MiaPaCa-2 cells, single concentration, counter-screen for HIF-2a inhibitor project, confirmation (AID 651589;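 active means mean inhibition of the reporter signal across four replicates at the single tested dose of 50% or more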); details: MiaPaCa-2 HIF-1a luciferase reporter, desferoxamine, overnight; at 18.8 µM; stronger effect = higher value
# Rat fibroblasts (CREF) [7] = assay: inhibition of PEG-3 promoter-driven reporter – cell-based, HeLa, luciferase, CREF/GAPDH counter-screen panel, dose response (AID 624167); details: CREF/GAPDH counter-screens; run 1, dose range 1, at 100 µM (top of the series)
# Rat fibroblasts (CREF) [8] = assay: as above; details: CREF/GAPDH counter-screens; run 2, dose range 1, at 100 µM (top of the series)
# [9] = NFkB reporter suppression in cystic fibrosis bronchial cells – cell-based, uHTS hits, panel, cytotoxicity readout, dose response (AID 624344); details: CF bronchial epithelial cells, PAF-induced NFkB reporter inhibition, with PAF, run 1; at 79 µM (top of the series) unless noted
# [10] = as above; details: CF bronchial epithelial cells, PAF-induced NFkB reporter inhibition, with PAF, run 2; at 79 µM (top of the series) unless noted
# PEG-3, sequence (Q6IN02 whole entry, looked up): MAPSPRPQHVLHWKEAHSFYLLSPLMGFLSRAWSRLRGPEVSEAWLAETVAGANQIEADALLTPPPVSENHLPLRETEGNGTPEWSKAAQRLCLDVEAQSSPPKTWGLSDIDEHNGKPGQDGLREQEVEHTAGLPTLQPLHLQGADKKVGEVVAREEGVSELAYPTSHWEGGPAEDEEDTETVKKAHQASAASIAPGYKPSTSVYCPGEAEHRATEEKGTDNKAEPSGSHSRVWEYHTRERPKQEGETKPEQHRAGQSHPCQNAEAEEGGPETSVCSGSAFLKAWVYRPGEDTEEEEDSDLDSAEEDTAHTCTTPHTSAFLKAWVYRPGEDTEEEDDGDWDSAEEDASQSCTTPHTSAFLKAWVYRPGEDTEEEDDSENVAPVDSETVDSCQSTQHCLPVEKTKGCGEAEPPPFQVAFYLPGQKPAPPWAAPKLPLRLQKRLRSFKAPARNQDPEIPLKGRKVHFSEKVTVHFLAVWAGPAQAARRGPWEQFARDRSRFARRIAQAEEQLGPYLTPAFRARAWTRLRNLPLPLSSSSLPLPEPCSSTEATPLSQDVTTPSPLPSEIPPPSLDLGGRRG
smiles,measurement,setting,value
C=CC[C@@H](CC(=O)N[C@@H](CO)Cc1ccccc1)C(=O)N[C@H](COC(=O)[C@H](CC=C)CC(=O)OC(C)(C)C)Cc1ccccc1,inhibition,[1],6.88% (inactive)
CCn1cc(CN2CCC(C(=O)Nc3cccc(-c4cccc(Cl)c4)c3)CC2)cn1,inhibition,[1],94.5% (active)
same,inhibition,PEG-3 [2],99.1%
same,inhibition,PEG-3 [3],98.3%
CCCc1cc(=O)n2[nH]c(C)c(-c3ccc(Cl)cc3)c2n1,inhibition,[1],51.5% (active)
same,inhibition,PEG-3 [2],94%
same,inhibition,PEG-3 [3],88.7%
O=c1[nH]c(=S)[nH]c(O)c1/C=C1\C=Nc2ccccc21,inhibition,[1],47.7% (active)
same,inhibition,PEG-3 [2],73%
same,inhibition,PEG-3 [3],"100% [run 2, dose range 1, at 50 µM]"
CC(C)CN(C(=O)COC(=O)c1ccc2ccccc2c1)c1c(N)n(Cc2ccccc2)c(=O)[nH]c1=O,inhibition,[1],34.1% (inactive)
Cc1cc2nc(-c3ccco3)c(Cc3cccc(F)c3)n2c(C)c1Br,inhibition,[4],-41.6% (inactive)
CN1OC[C@@H]2CN(S(=O)(=O)c3cccc(C(F)(F)F)c3)[C@H](c3ccc(-c4cc5ccccc5o4)cc3)C[C@@H]21,inhibition,[1],52.7% (active)
same,inhibition,[5],46.4% (active)
same,inhibition,[6],75.2% (active)
same,inhibition,PEG-3 [2],60%
same,inhibition,PEG-3 [3],73.1%
same,inhibition,Rat fibroblasts (CREF) [7],17%
same,inhibition,Rat fibroblasts (CREF) [8],24.5%
c1nnc2c3c4c(sc3ncn12)CCC4,inhibition,[4],22.1% (inactive)
O=C1Nc2ccccc2/C1=C/c1ccnc2ccccc12,inhibition,[4],55% (active)
same,inhibition,[9],106%
same,inhibition,[10],111%
C=C1C(=O)[C@]23C[C@H]1CCC2[C@@]1(C)C(C[C@@H]3O)[C@](C)(C(=O)O)CC[C@@H]1O (stereo partly specified),inhibition,[4],83% (active)
same,inhibition,[9],97.1%
same,inhibition,[10],104%
CCc1ccc(N(CC)c2ncnc3nc[nH]c23)cc1,inhibition,[4],62.6% (active)
same,inhibition,[9],101%
same,inhibition,[10],99.3%
C=CCc1cc(S(=O)(=O)c2ccc(O)c(CC=C)c2)ccc1O,inhibition,[4],48.8% (active)
same,inhibition,[9],111%
same,inhibition,[10],99.2%
Cc1c(C)c2ccc(OCC(=O)N3CCN(c4cccc(Cl)c4)CC3)cc2oc1=O,inhibition,[4],10.3% (inactive)
CC(C)CC1C(=O)N(Cc2cn(Cc3ccco3)nn2)CCS(=O)(=O)N1Cc1ccc(-c2ccc(Cl)c(Cl)c2)cc1 (stereo unspecified),inhibition,[4],45.6% (active)
C=CCSc1nsc(NC(=O)Nc2cccc(C(C)=O)c2)n1,inhibition,[4],98.3% (active)
same,inhibition,[9],109%
same,inhibition,[10],101%
COc1ccc(CNC(=O)/C(C#N)=C/c2cccc(OC)c2OC)cc1,inhibition,[4],34.1% (inactive)
COc1cc(C2c3cc4c(cc3C(O)C3COC(=O)C23)OCO4)cc(OC)c1OC (stereo unspecified),inhibition,[4],83.3% (active)
same,inhibition,[9],-0.395%
same,inhibition,[10],37.3%
COc1ccc(NC(=O)c2cc(-c3cc(OC)c(OC)c(OC)c3)nc3ccccc23)c(OC)c1,inhibition,[4],24.8% (inactive)
COc1ccc(CNc2ncnc3ccccc23)cc1,inhibition,[4],47.6% (active)
same,inhibition,[9],112%
same,inhibition,[10],87%
CCSc1nsc(NC(=O)Nc2cccc(C(C)=O)c2)n1,inhibition,[4],98.9% (active)
same,inhibition,[9],117%
same,inhibition,[10],97%
Cc1ccc(NC(=O)Nc2nnc(-c3ccncc3)s2)cc1,inhibition,[4],59.6% (active)
same,inhibition,[9],103%
same,inhibition,[10],114%
C#CCN(C[C@@H]1[C@@H](OC(=O)NC2CC2)[C@@H](OC(=O)NC2CC2)Cn2c(=O)ccc(=O)n21)S(=O)(=O)c1ccc(C)cc1,inhibition,[4],61.6% (active)
same,inhibition,[9],102%
same,inhibition,[10],111%
CCCc1nc2c(c(=O)c3ccccc3n2C)c(=O)n1C1CCCCCC1,inhibition,[4],46.9% (active)
O=C(Nc1ccc(Cl)cc1)Nc1nnc(/C=C/c2ccccc2)s1,inhibition,[4],50.8% (active)
COc1ccc(-c2ccc(CN3C(CC(C)C)C(=O)N(Cc4cn(CC5CCCCC5)nn4)CCS3(=O)=O)cc2)cn1 (stereo unspecified),inhibition,[4],36.1% (inactive)
COc1cncc(-c2cnc3sc(NCCc4ccccn4)nn23)c1,inhibition,[4],76.6% (active)
same,inhibition,[9],102%
same,inhibition,[10],109%
O=C(Nc1ccc2oc(-c3ccc4ccccc4c3)nc2c1)c1cccs1,inhibition,[4],38.7% (inactive)
O=C(CSc1nc(C2CC2)nc2ccccc12)Nc1cccc(O)c1,inhibition,[4],50.6% (active)
same,inhibition,[9],90.6%
same,inhibition,[10],79.8%
CC(=O)Oc1c(C(=O)c2nnc(C)o2)c(=O)n(Cc2ccccc2)c2ccccc12,inhibition,[4],59% (active)
same,inhibition,[9],112%
same,inhibition,[10],101%
Cc1ccc(CCC(=O)Nc2ncc(Cc3cc(Cl)ccc3Cl)s2)o1,inhibition,[4],83.8% (active)
same,inhibition,[9],101%
same,inhibition,[10],101%
CCOC(=O)c1c(-c2ccccc2)oc2cc(Br)c(O)c(C=O)c12,inhibition,[4],90.8% (active)
same,inhibition,[9],90.8%
same,inhibition,[10],84.3%
Cc1cccc2sc(N(CCCN(C)C)C(=O)CCS(=O)(=O)c3ccccc3)nc12,inhibition,[4],84.3% (active)
same,inhibition,[5],22.5% (inactive)
same,inhibition,[6],98.9% (active)
same,inhibition,[9],98.4%
same,inhibition,[10],102%
COc1ccc(CNC(=O)C(c2ccc(O)cc2)N(Cc2ccco2)C(=O)c2snc(C(N)=O)c2N)cc1 (stereo unspecified),inhibition,[4],49.2% (active)
same,inhibition,[9],114%
same,inhibition,[10],104%
